How the values were obtained:
[1] = target: T1, Multidrug efflux pump subunit AcrB (Escherichia coli (strain K12)) (UniProt P31224); test: Inhibition of AcrB in wild-type drug-resistant Escherichia coli […] assessed as potentiation of erythromycin-induced antimicrobial activity by measuring erythromycin MIC at 128 ug/ml by checkerboard titration method (reference value: 64 ug/ml)
T1 sequence (whole entry): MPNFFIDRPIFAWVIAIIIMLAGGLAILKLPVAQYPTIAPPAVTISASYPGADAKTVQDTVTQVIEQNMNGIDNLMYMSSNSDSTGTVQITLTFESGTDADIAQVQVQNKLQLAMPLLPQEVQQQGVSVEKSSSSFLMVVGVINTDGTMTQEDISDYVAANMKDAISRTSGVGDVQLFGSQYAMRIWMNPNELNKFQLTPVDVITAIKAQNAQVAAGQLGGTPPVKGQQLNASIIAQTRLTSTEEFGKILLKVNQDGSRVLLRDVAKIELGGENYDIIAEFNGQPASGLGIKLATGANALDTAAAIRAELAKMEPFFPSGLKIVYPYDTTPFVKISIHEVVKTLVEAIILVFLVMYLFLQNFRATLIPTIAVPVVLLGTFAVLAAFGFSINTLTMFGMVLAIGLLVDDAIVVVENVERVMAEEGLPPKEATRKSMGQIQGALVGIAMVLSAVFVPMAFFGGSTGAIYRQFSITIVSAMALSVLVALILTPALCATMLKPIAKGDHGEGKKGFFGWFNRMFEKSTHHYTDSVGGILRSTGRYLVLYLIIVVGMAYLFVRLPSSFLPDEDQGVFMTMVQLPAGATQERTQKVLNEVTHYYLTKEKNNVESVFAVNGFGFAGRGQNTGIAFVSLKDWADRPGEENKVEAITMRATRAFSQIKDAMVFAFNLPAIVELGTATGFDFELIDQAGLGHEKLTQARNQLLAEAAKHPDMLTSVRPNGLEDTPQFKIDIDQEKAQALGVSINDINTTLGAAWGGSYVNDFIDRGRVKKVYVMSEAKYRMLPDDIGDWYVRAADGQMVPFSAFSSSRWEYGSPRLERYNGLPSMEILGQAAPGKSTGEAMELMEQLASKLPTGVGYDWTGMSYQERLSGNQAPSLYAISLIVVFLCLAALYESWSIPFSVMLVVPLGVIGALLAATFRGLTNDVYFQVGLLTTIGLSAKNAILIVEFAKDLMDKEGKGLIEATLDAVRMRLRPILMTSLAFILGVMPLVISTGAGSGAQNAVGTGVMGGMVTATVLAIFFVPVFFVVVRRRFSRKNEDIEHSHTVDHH

[2] = target: T1, Multidrug efflux pump subunit AcrB (Escherichia coli (strain K12)); test: Inhibition of AcrB in wild-type drug-resistant Escherichia coli […] assessed as potentiation of erythromycin-induced antimicrobial activity by measuring erythromycin MIC at 32 ug/ml by checkerboard titration method (reference value: 64 ug/ml)
[3] = target: T1, Multidrug efflux pump subunit AcrB (Escherichia coli (strain K12)); test: Inhibition of AcrB in wild-type drug-resistant Escherichia coli […] assessed as potentiation of tetraphenyl phosphonium chloride-induced antimicrobial activity by measuring tetraphenyl phosphonium chloride MIC at 16 ug/ml by checkerboard titration method (reference value: 1024 ug/ml)
[4] = target: T1, Multidrug efflux pump subunit AcrB (Escherichia coli (strain K12)); test: Inhibition of AcrB in wild-type drug-resistant Escherichia coli […] assessed as potentiation of tetraphenyl phosphonium chloride-induced antimicrobial activity by measuring tetraphenyl phosphonium chloride MIC at 8 ug/ml by checkerboard titration method (reference value: 1024 ug/ml)
[5] = target: T1, Multidrug efflux pump subunit AcrB (Escherichia coli (strain K12)); test: Inhibition of AcrB in wild-type drug-resistant Escherichia coli […] assessed as potentiation of levofloxacin-induced antimicrobial activity by measuring levofloxacin MIC at 32 ug/ml by checkerboard titration method (reference value: 0.063 ug/ml)
[6] = target: T1, Multidrug efflux pump subunit AcrB (Escherichia coli (strain K12)); test: Inhibition of AcrB in wild-type drug-resistant Escherichia coli […] assessed as potentiation of chloramphenicol-induced antimicrobial activity by measuring chloramphenicol MIC at 8 ug/ml by checkerboard titration method (Rvb =16 ug/ml)
Escherichia coli [7] = test: Toxicity against wild-type drug-resistant Escherichia coli […] at 128 ug/ml; format: organism-based; details: in vivo
In short: (§1)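 MIC determination against wild-type resistant E. coli BW25113 and an isogenic acrB-deleted strain; highest concentration tested 128 mg/L.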

[8] = target: T1, Multidrug efflux pump subunit AcrB (Escherichia coli (strain K12)); test: Inhibition of AcrB in wild-type drug-resistant Escherichia coli […] assessed as potentiation of levofloxacin-induced antimicrobial activity by measuring levofloxacin MIC at 16 ug/ml by checkerboard titration method (reference value: 0.063 ug/ml)
[9] = target: T1, Multidrug efflux pump subunit AcrB (Escherichia coli (strain K12)); test: Inhibition of AcrB in wild-type drug-resistant Escherichia coli […] assessed as potentiation of chloramphenicol-induced antimicrobial activity by measuring chloramphenicol MIC at 64 ug/ml by checkerboard titration method (Rvb =16 ug/ml)
[10] = target: T1, Multidrug efflux pump subunit AcrB (Escherichia coli (strain K12)); test: Inhibition of AcrB in wild-type drug-resistant Escherichia coli […] assessed as potentiation of erythromycin-induced antimicrobial activity by measuring erythromycin MIC at 64 ug/ml by checkerboard titration method (reference value: 64 ug/ml)
[11] = target: T1, Multidrug efflux pump subunit AcrB (Escherichia coli (strain K12)); test: Inhibition of AcrB in wild-type drug-resistant Escherichia coli […] assessed as potentiation of tetraphenyl phosphonium chloride-induced antimicrobial activity by measuring tetraphenyl phosphonium chloride MIC at 128 ug/ml by checkerboard titration method (reference value: 1024 ug/ml)
[12] = target: T1, Multidrug efflux pump subunit AcrB (Escherichia coli (strain K12)); test: Inhibition of AcrB in wild-type drug-resistant Escherichia coli […] assessed as potentiation of levofloxacin-induced antimicrobial activity by measuring levofloxacin MIC at 64 ug/ml by checkerboard titration method (reference value: 0.063 ug/ml)
Escherichia coli [13] = test: Disruption of Escherichia coli inner membrane integrity at 128 ug/ml after 10 mins by DiOC2(3) probe based fluorescence assay; format: ADME, organism-based; details: in vivo
In short: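 Bacterial suspensions pre-exposed to compound for 10 min, then DiOC2(3) added and fluorescence followed to plateau. Cells re-energized with 0.5% glucose; membrane potential (inside negative) read as fluorescence rise to plateau, then collapsed with the proton ionophore CCCP. Untreated cells run alongside.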

[14] = target: T1, Multidrug efflux pump subunit AcrB (Escherichia coli (strain K12)); test: Inhibition of AcrB in wild-type drug-resistant Escherichia coli […] assessed as potentiation of erythromycin-induced antimicrobial activity by measuring erythromycin MIC at 8 ug/ml by checkerboard titration method (reference value: 64 ug/ml)
Escherichia coli [15] = test: Toxicity against AcrB deficient Escherichia coli AcrB lacking at 128 ug/ml; format: organism-based; details: in vivo; in short: as §1
[16] = target: T1, Multidrug efflux pump subunit AcrB (Escherichia coli (strain K12)); test: Inhibition of AcrB in wild-type drug-resistant Escherichia coli […] assessed as potentiation of tetraphenyl phosphonium chloride-induced antimicrobial activity by measuring tetraphenyl phosphonium chloride MIC at 32 ug/ml by checkerboard titration method (reference value: 1024 ug/ml)
[17] = target: T1, Multidrug efflux pump subunit AcrB (Escherichia coli (strain K12)); test: Inhibition of AcrB in wild-type drug-resistant Escherichia coli […] assessed as potentiation of tetraphenyl phosphonium chloride-induced antimicrobial activity by measuring tetraphenyl phosphonium chloride MIC at 64 ug/ml by checkerboard titration method (reference value: 1024 ug/ml)
[18] = target: T1, Multidrug efflux pump subunit AcrB (Escherichia coli (strain K12)); test: Inhibition of AcrB in wild-type drug-resistant Escherichia coli […] assessed as potentiation of levofloxacin-induced antimicrobial activity by measuring levofloxacin MIC at 8 ug/ml by checkerboard titration method (reference value: 0.063 ug/ml)

Row | SMILES | MIC [1] [µg/mL] | MIC [2] [µg/mL] | MIC [3] [µg/mL] | MIC [4] [µg/mL] | MIC [5] [µg/mL] | MIC [6] [µg/mL] | Activity (Escherichia coli [7]) | MIC [8] [µg/mL] | MIC [9] [µg/mL] | MIC [10] [µg/mL] | MIC [11] [µg/mL] | MIC [12] [µg/mL] | Activity (Escherichia coli [13]) | MIC [14] [µg/mL] | Activity (Escherichia coli [15]) | MIC [16] [µg/mL] | MIC [17] [µg/mL] | MIC [18] [µg/mL]
1 | COc1cccc2cc3c(cc12)C(=O)N(c1ccccc1Cl)C3=O | 16 | 64 | 1020 | 1020 | 0.063 | 16 | Non-Toxic | 0.063 | 16 | 64 | 512 | 0.063 | Non-Toxic | 64 | Non-Toxic | 1020 | 1020 | 0.063
2 | COc1cccc2cc3c(cc12)C(=O)N(C(C)C)C3=O | 32 | 32 | 1020 | 1020 | 0.063 | 8 | Non-Toxic | 0.063 | 8 | 32 | 512 | 0.0313 | Non-Toxic | 32 | Non-Toxic | 1020 | 1020 | 0.063
3 | CCCCCCN1C(=O)c2cc3cccc(OC)c3cc2C1=O | 8 | 32 | 1020 | 1020 | 0.063 | 16 | Non-Toxic | 0.063 | 8 | 16 | 128 | 0.063 | Non-Toxic | 64 | Non-Toxic | 512 | 512 | 0.063
4 | COc1cccc2cc3c(cc12)C(=O)N(C)C3=O | 32 | 64 | 1020 | 1020 | 0.0313 | 16 | Non-Toxic | 0.063 | 16 | 32 | 1020 | 0.0313 | Non-Toxic | 64 | Non-Toxic | 1020 | 1020 | 0.063
5 | CCc1ccccc1N1C(=O)c2cc3cccc(OC)c3cc2C1=O | 32 | 64 | 1020 | 1020 | 0.0313 | 16 | Non-Toxic | 0.063 | 16 | 64 | 512 | 0.0313 | Non-Toxic | 64 | Non-Toxic | 1020 | 1020 | 0.063
